# According to PMC11102597 (Molecular cell, 2023):
# Numbering of substitutions follows the chain as printed. Where two headings read alike, the source gives them in different places.
# T1: CHI14-Acb2 (Serratia phage CHI14, UniProt A0A1Z1LXK7)
# T1 sequence (A0A1Z1LXK7 1-96): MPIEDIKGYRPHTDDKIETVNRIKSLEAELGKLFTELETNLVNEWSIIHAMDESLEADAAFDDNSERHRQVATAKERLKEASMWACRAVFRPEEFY
# T2: Acb2 R67A mutant (Pseudomonas phage PaMx33, UniProt A0A1C8HPQ3, R67A)
# T2 sequence (A0A1C8HPQ3 1-93 R67A): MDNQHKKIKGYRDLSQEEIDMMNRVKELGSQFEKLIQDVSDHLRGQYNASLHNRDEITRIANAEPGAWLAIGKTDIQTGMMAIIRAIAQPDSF
# T3: D61R mutant of T4-Acb2 (Enterobacteria phage T4, UniProt P13314, D61R)
# T3 sequence (P13314 1-88 D61R): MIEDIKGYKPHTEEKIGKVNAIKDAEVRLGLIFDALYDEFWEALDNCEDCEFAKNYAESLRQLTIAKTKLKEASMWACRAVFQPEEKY
# T4: Acb2 T74A mutant (Pseudomonas phage PaMx33, UniProt A0A1C8HPQ3, T74A)
# T4 sequence (A0A1C8HPQ3 1-93 T74A): T2 sequence (A0A1C8HPQ3 1-93 R67A) with A67R, T74A
# T5: NucC (Pseudomonas aeruginosa, UniProt P0DTF8)
# T5 sequence (P0DTF8 whole entry, looked up): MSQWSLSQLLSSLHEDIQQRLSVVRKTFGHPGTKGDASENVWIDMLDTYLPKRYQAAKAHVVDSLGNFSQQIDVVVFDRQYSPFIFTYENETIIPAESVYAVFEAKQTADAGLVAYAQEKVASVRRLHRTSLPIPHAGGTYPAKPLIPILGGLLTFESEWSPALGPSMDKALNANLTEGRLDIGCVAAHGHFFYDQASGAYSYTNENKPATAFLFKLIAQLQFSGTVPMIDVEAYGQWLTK
# B1: Acb2 from P. aeruginosa phage PaMx33 (natural protein, Pseudomonas aeruginosa phage PaMx33, UniProt A0A1C8HPQ3 1-93, looked up)
# chain: T2 sequence (A0A1C8HPQ3 1-93 R67A) with A67R
# B2: WT Acb2: anti-CBASS protein Acb2 from P. aeruginosa phage PaMx33, cyclic oligonucleotide sponge (protein)
# chain: T2 sequence (A0A1C8HPQ3 1-93 R67A) with A67R
# modifications: left off: His6-SUMO, end not stated, cleaved
# Legend:
# [1] = target: T6, Acb2 protein (PaMx33-Acb2) (Pseudomonas phage PaMx33, UniProt A0A1C8HPQ3); test: Native gel; assay type: binding, P. aeruginosa phage PaMx33; conditions: WT PaMx33-Acb2 14.3 μM
# T6 sequence (A0A1C8HPQ3 whole entry): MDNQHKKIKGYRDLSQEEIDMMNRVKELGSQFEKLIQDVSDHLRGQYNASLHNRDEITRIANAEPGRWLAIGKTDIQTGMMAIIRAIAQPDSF
# PaMx33-Acb2 [2] = target: T7, PaMx33-Acb2 (Pseudomonas phage PaMx33, UniProt A0A1C8HPQ3); test: biochemical; assay type: binding; conditions: for binding to Acb2 (ITC): WT PaMx33-Acb2
# T7 sequence (A0A1C8HPQ3 whole entry): as above
# [3] = target: T6, Acb2 protein (PaMx33-Acb2); conditions: Figure S1A–B; cited from earlier work
# Y11A Acb2 mutant [4] = target: T8, Y11A Acb2 mutant (Pseudomonas phage PaMx33, UniProt A0A1C8HPQ3, Y11A); conditions: method not stated here; cited from earlier work
# T8 sequence (A0A1C8HPQ3 whole entry Y11A): as the sequence (A0A1C8HPQ3 whole entry) above, with Y11A counted along it
# JBD67-Acb2 = JBD67-Acb2 (Pseudomonas phage JBD67, UniProt P0DX89); test: ITC binding to JBD67-Acb2; parameters: species or system P. aeruginosa phage JBD67
# Sequence of JBD67-Acb2 (P0DX89 whole entry): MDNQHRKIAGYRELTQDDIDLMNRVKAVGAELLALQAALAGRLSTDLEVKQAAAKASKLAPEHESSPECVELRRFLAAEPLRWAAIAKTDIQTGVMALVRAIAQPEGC
# K26A Acb2 mutant [5] = target: T9, K26A Acb2 mutant (Pseudomonas phage PaMx33, UniProt A0A1C8HPQ3, K26A); conditions: method not stated here; cited from earlier work
# T9 sequence (A0A1C8HPQ3 whole entry K26A): as the sequence (A0A1C8HPQ3 whole entry) above, with K26A counted along it
# PaMx33-Acb2 [6] = target: T7, PaMx33-Acb2; conditions: WT Acb2; cited from earlier work
# CHI14-Acb2 [7] = target: T1, CHI14-Acb2; test: Native gel shift assay with CHI14-Acb2; assay type: binding
# Procedure, shortened: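 Recombinant Acb2, expressed in E. coli BL21 (DE3) with 12 h induction at 18°C, was purified as a His6-SUMO fusion on Ni-NTA, cut with Ulp1, then gel-filtered in 10 mM Tris-HCl pH 8.0, 500 mM NaCl, 5 mM DTT. Protein (14.3 μM) was preincubated 10 min at 18°C with cyclic dinucleotides (1.8, 3.6, 7.2 μM). Samples were run on 5% native polyacrylamide gels and stained with Coomassie blue.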
# T4-Acb2 = T4-Acb2 (Enterobacteria phage T4, UniProt P13314); test: ITC binding to T4-Acb2; parameters: species or system Escherichia phage T4
# Sequence of T4-Acb2 (P13314 whole entry): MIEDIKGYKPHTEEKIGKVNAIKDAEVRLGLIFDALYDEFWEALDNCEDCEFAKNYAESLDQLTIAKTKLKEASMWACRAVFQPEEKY
# CHI14-Acb2 [8] = target: T1, CHI14-Acb2; test: ITC binding to CHI14-Acb2
# Y11A Acb2 mutant [9] = target: T8, Y11A Acb2 mutant; test: Native gel shift assay with Acb2 Y11A mutant; assay type: binding, P. aeruginosa phage PaMx33
# K26A Acb2 mutant [10] = target: T9, K26A Acb2 mutant; test: Native gel shift assay with Acb2 K26A mutant; assay type: binding, P. aeruginosa phage PaMx33
# Acb2 R67A mutant = target: T2, Acb2 R67A mutant; test: ITC binding to PaMx33-Acb2 R67A mutant; parameters: species or system P. aeruginosa phage PaMx33; conditions: in vitro
# NucC [11] = target: NucC (Pseudomonas aeruginosa, UniProt P0DTF8); test: In vitro NucC activity assay; assay type: biochemical, P. aeruginosa strain ATCC 27853 (Pa278); conditions: cA3 5 nM
# D61R mutant of T4-Acb2 = target: T3, D61R mutant of T4-Acb2; test: ITC binding to T4-Acb2 D61R mutant; parameters: species or system Escherichia phage T4
# Acb2 T74A mutant = target: T4, Acb2 T74A mutant; test: ITC binding to PaMx33-Acb2 T74A mutant; parameters: species or system P. aeruginosa phage PaMx33
# PaMx33-Acb2 [12] = target: T7, PaMx33-Acb2; test: HPLC analysis of cA3 binding and release by Acb2; parameters: species or system P. aeruginosa phage PaMx33
# crystal structure = target: the molecule itself; test: crystal structure
# NucC [13] = target: T5, NucC; test: In vitro NucC activity assay; assay type: biochemical, P. aeruginosa strain ATCC 27853 (Pa278); conditions: NucC 10 nM, cA3 5 nM, Acb2 50 nM
molecule,measurement,setting,value
"Nc1nc2c(ncn2[C@@H]2O[C@@H]3COP(=O)(O)O[C@H]4[C@@H](O)[C@H](n5cnc6c(N)ncnc65)O[C@@H]4COP(=O)(O)O[C@H]4[C@@H](O)[C@H](n5cnc6c(N)ncnc65)O[C@@H]4COP(=O)(O)O[C@H]3[C@H]2O)c(=O)[nH]1 [cAAG, 3’3’3’-cAAG]",shift of the Acb2 protein / binding (native gel),[1],significant shift
same,Kd,PaMx33-Acb2 [2],~2.7 nM
"Nc1nc2c(ncn2[C@@H]2O[C@@H]3COP(=O)(O)O[C@H]4[C@@H](O)[C@H](n5cnc6c(N)ncnc65)O[C@@H]4COP(=O)(O)O[C@H]3[C@H]2O)c(=O)[nH]1 [3’,3’-cGAMP]",binding to Acb2 (previous work),[3],binds
same,binding to Y11A Acb2 mutant,Y11A Acb2 mutant [4],lose their binding
same,Kd,JBD67-Acb2,~99 nM
same,binding to K26A Acb2 mutant,K26A Acb2 mutant [5],lose their binding
same,Kd,PaMx33-Acb2 [6],~87 nM
same,shift of the CHI14-Acb2 protein (native gel),CHI14-Acb2 [7],almost no shift
same,Kd,T4-Acb2,~84.4 nM
same,Kd,CHI14-Acb2 [8],~62.4 nM
O=c1ccn([C@@H]2O[C@@H]3COP(=O)(O)O[C@H]3[C@H]2O)c(=O)[nH]1 [cUMP],shift of the Acb2 protein / binding (native gel),[1],does not bind
same,binding to Acb2 (ITC),PaMx33-Acb2 [2],does not bind
"O=c1ccn([C@@H]2O[C@@H]3COP(=O)(O)O[C@H]4[C@@H](O)[C@H](n5ccc(=O)[nH]c5=O)O[C@@H]4COP(=O)(O)O[C@H]3[C@H]2O)c(=O)[nH]1 [3’,3’-cUU, 3’,3’-c-di-UMP]",binding to Acb2 (previous work),[3],binds
Nc1ccn([C@@H]2O[C@@H]3COP(=O)(O)O[C@H]3[C@H]2O)c(=O)n1 [cCMP],shift of the Acb2 protein / binding (native gel),[1],does not bind
same,binding to Acb2 (ITC),PaMx33-Acb2 [2],does not bind
"Nc1nc2c(ncn2[C@@H]2O[C@@H]3COP(=O)(O)O[C@@H]4[C@H](O)[C@@H](COP(=O)(O)O[C@H]3[C@H]2O)O[C@H]4n2cnc3c(N)ncnc32)c(=O)[nH]1 [3’,2’-cGAMP]",shift of the Acb2 protein / binding (native gel),[1],significant shift
same,Kd,PaMx33-Acb2 [2],~298 nM
"Nc1ncnc2c1ncn2[C@@H]1O[C@@H]2COP(=O)(O)O[C@H]3[C@@H](O)[C@H](n4cnc5c(N)ncnc54)O[C@@H]3COP(=O)(O)O[C@H]2[C@H]1O [3’,3’-cAA, c-di-AMP]",binding to Acb2 (previous work),[3],binds
Nc1ncnc2c1ncn2[C@@H]1O[C@@H]2COP(=O)(O)O[C@H]3[C@@H](O)[C@H](n4cnc5c(N)ncnc54)O[C@@H]3COP(=O)(O)O[C@H]3[C@@H](O)[C@H](n4cnc5c(N)ncnc54)O[C@@H]3COP(=O)(O)O[C@H]3[C@@H](O)[C@H](n4cnc5c(N)ncnc54)O[C@@H]3COP(=O)(O)O[C@H]3[C@@H](O)[C@H](n4cnc5c(N)ncnc54)O[C@@H]3COP(=O)(O)O[C@H]3[C@@H](O)[C@H](n4cnc5c(N)ncnc54)O[C@@H]3COP(=O)(O)O[C@H]2[C@H]1O [cA6],shift of the Acb2 protein / binding (native gel),[1],does not shift
"Nc1nc2c(ncn2[C@@H]2O[C@@H]3COP(=O)(O)O[C@H]4[C@@H](O)[C@H](n5ccc(=O)[nH]c5=O)O[C@@H]4COP(=O)(O)O[C@H]3[C@H]2O)c(=O)[nH]1 [3’,3’-cUG, 3’,3’-c-UMP-GMP]",binding to Acb2 (previous work),[3],binds
"Nc1ncnc2c1ncn2[C@@H]1O[C@@H]2COP(=O)(O)O[C@H]3[C@@H](O)[C@H](n4cnc5c(N)ncnc54)O[C@@H]3COP(=O)(O)O[C@H]3[C@@H](O)[C@H](n4cnc5c(N)ncnc54)O[C@@H]3COP(=O)(O)O[C@H]2[C@H]1O [cA3, 3’3’3’-cyclic AMP-AMP-AMP]",binding / shift (native gel),Y11A Acb2 mutant [9],significant shift
same,binding / shift (native gel),K26A Acb2 mutant [10],significant shift
same,Kd,JBD67-Acb2,~3.5 nM
same,shift of the Acb2 protein / binding (native gel),[1],significant shift
same,binding (ITC),Acb2 R67A mutant,abolished
same,DNA cleavage activity of NucC,NucC [11]; NucC 10 nM,activates
same,NucC activity with cA3 released after proteolysis of WT Acb2,"NucC [11]; Acb2 50 nM, proteinase K 1 μM",again activated
same,Kd,PaMx33-Acb2 [2],~1.5 nM
same,binding (ITC),D61R mutant of T4-Acb2,unable to bind
same,Kd,Acb2 T74A mutant,~291 nM
same,remaining cA3 after incubation with Acb2 (HPLC),"PaMx33-Acb2 [12]; 40 μM Acb2, 4 μM cA3",depletes any detectable molecules
same,cA3 after proteolysis of Acb2 (HPLC),PaMx33-Acb2 [12]; proteinase K treatment,released back into the buffer unmodified
same,binding (ITC),T4-Acb2; T4-Acb2,does not bind
same,binding (ITC),CHI14-Acb2 [8]; CHI14-Acb2,does not bind
B1,stoichiometry N,crystal structure,6
B2,effect on cA3-activated NucC activity,NucC [13],significantly decreased
